Data set [1] in a line: folding enthalpy; higher = less favourable; fluorescence melt of hairpins on a sequencing array, two-state fit. The settings on record: sodium 0.088 M. An outline of the steps: (§1)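 Melting temperature and folding enthalpy were derived from bootstrapped two-state fits. The fitted temperatures were raised by 9.35 °C to agree with UV melts, and four replicates were combined by inverse variance. The underlying data were Cy3 fluorescence images of library hairpins, with annealed Cy3 and quencher oligos, on a sequenced MiSeq flow cell in 50 mM Na-HEPES pH 8.0, 25 mM NaCl, taken in 2.5 °C steps up to 60 °C, normalised to pre-quench Cy3 and to control constructs.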

The nature of data set [2]: melting temperature; fluorescence melt of hairpins on a sequencing array, two-state fit, raised by 9.35 °C to match UV melts. The settings on record: sodium 0.088 M. An outline of the steps: as §1

This is an account of results in the array DNA melting data of Ke et al. (doi:10.1101/2024.01.08.574731).

On to GCTAGAGGAAACTCTAAC (.(((((....))))).), for which the folding enthalpy in data set [1] is -9.45 kcal/mol. The Tm in data set [2] worked out at 24.8 °C.
Regarding GCTAGCCGAAAGGCAAGC (((.(((....))).))), the folding enthalpy in data set [1] is -27 kcal/mol. For the same sequence, in data set [2], the Tm came out at 60 °C.
For GCTAGCCGAAAGGCAGC (((.(((....)))))), in data set [1], the folding enthalpy is -21.7 kcal/mol. The Tm in data set [2] is 58.1 °C.
Consider GCTAGCGAAAGCTAAGC ((((((....))).))), for which the folding enthalpy in data set [1] is -22.4 kcal/mol. Besides, the Tm in data set [2] was 54.6 °C.
Taken in the same sequence, the figures for GCTAGCGAAAGCTCGAGC ((((((....)))..))) were -14.6 kcal/mol and 35.6 °C.
Taken in the same sequence, the figures for GCTAGCGAAAGCTGTAGC ((((((....)))..))) were -21.3 kcal/mol and 43.1 °C.
Turning to GCTAGCTCGAAAGAGAGC (((..(((....)))))), the folding enthalpy in data set [1] is -12.2 kcal/mol. Moreover, in data set [2], the Tm was determined as 30.4 °C.
The like results for GCTAGGAAACTAGC (((((....))))) were, in that order, -25.6 kcal/mol and 50.8 °C.
GCTAGGCGAAAGCCACGC ((..(((....)))..)): the folding enthalpy in data set [1] was -14.3 kcal/mol. For the same sequence, in data set [2], the Tm came out at 41.5 °C.
The like results for GCTAGGCGAAAGCCCCGC ((..(((....)))..)) were, in that order, -7.78 kcal/mol and 32.6 °C.
As for GCTAGGCGAAAGCCCGGC ((..(((....)))..)), the folding enthalpy in data set [1] was -16.9 kcal/mol. Moreover, the Tm in data set [2] came to 45.6 °C.
In the case of GCTAGGCGAAAGCCGCGC ((..(((....)))..)), in data set [1], the folding enthalpy is -16.9 kcal/mol. The Tm in data set [2] turned out to be 62 °C.
Take GCTAGGCGAAAGCCGGGC ((..(((....)))..)): the folding enthalpy in data set [1] was -16 kcal/mol. For the same sequence, the Tm in data set [2] was found to be 60 °C.
GCTAGGCGAAAGCCGTGC ((..(((....)))..)): the folding enthalpy in data set [1] was -13.9 kcal/mol. The Tm in data set [2] stood at 57.7 °C.
Taken in the same sequence, the figures for GCTAGGCGAAAGCCTCGC ((.((((....)))).)) were -17.8 kcal/mol and 58.9 °C.
The like results for GCTAGGCGAAAGCGAAGC (((..((....))..))) were, in that order, -15.8 kcal/mol and 35.3 °C.
Regarding GCTAGGCGAAAGCGTCGC ((.(.((....)).).)), in data set [1], the folding enthalpy is -14.3 kcal/mol. Further, the Tm in data set [2] was determined as 40.3 °C.
As to GCTAGGCGAAAGCTTGGC ((.(.((....)).).)), the folding enthalpy in data set [1] is -20.6 kcal/mol. Also, the Tm in data set [2] is 45.2 °C.
GCTAGGCGAAAGCTTTGC ((.(.((....)).).)): in data set [1], the folding enthalpy was -17.6 kcal/mol. Further, the Tm in data set [2] stood at 42.3 °C.
Regarding GCTAGGGGAAACCCTGGC ((.((((....)))).)), the folding enthalpy in data set [1] was -36.9 kcal/mol. For the same sequence, the Tm in data set [2] was found to be 53.4 °C.
The like results for GCTAGGGGAAACCTTAGC ((((.((....)).)))) were, in that order, -33.7 kcal/mol and 44.5 °C.
The like results for GCTAGGGGAAACTCTGGC ((.((.(....).)).)) were, in that order, -23.9 kcal/mol and 32.9 °C.
In the case of GCTAGGTCGAAAGACAGC (((..(((....)))))), the folding enthalpy in data set [1] is -18.1 kcal/mol. The Tm in data set [2] amounted to 39.6 °C.
Taken in the same sequence, the figures for GCTAGTCGAAAGACCAGC (((.(((....))).))) were -26.6 kcal/mol and 47.3 °C.
The like results for GCTAGTGCGAAAGCAAGC (((..(((....)))))) were, in that order, -12.3 kcal/mol and 39 °C.
Taken in the same sequence, the figures for GCTAGTGGAAACATTAGC ((((.((....)).)))) were -28.3 kcal/mol and 42.7 °C.
As to GCTATACCGAAAGGTAGC (((..(((....)))))), in data set [1], the folding enthalpy is -17 kcal/mol. Besides, in data set [2], the Tm worked out at 40 °C.
On to GCTATACGAAAGTAAGC (((.(((....)))))), for which, in data set [1], the folding enthalpy is -22.3 kcal/mol. Also, the Tm in data set [2] was 40.6 °C.
In the case of GCTATAGCGAAAGCTAGC (((..(((....)))))), the folding enthalpy in data set [1] was -18 kcal/mol. In data set [2], the Tm came out at 44.6 °C.
With GCTATAGGAAACTATGGC ((.((((....)))).)), the folding enthalpy in data set [1] was -28.6 kcal/mol. In addition, the Tm in data set [2] amounted to 41.7 °C.
Take GCTATCACGAAAGTGAGC (((..(((....)))))): the folding enthalpy in data set [1] is -14.1 kcal/mol. Moreover, the Tm in data set [2] turned out to be 36.1 °C.
With GCTATCCGAAAGGAAAGC (((.(((....))).))), the folding enthalpy in data set [1] is -31.4 kcal/mol. Moreover, in data set [2], the Tm stood at 49 °C.
For GCTATCGAAAGATAGAGC ((((((....)))..))), in data set [1], the folding enthalpy was -23.4 kcal/mol. In data set [2], the Tm turned out to be 42.7 °C.
For GCTATCGAAAGATCAAGC ((((((....)))..))), the folding enthalpy in data set [1] was -18.3 kcal/mol. Also, the Tm in data set [2] amounted to 30.8 °C.
For GCTATCGAAAGATGGAGC ((((((....)))..))), the folding enthalpy in data set [1] was -15.9 kcal/mol. In data set [2], the Tm came out at 33.6 °C.
Taken in the same sequence, the figures for GCTATCGAAAGATTCAGC ((((((....)))..))) were -11.6 kcal/mol and 29.6 °C.
With GCTATGCCGAAAGGCAGC (((..(((....)))))), the folding enthalpy in data set [1] was -12.1 kcal/mol. In addition, the Tm in data set [2] stood at 40.2 °C.
